Screening data: PubChem, several laboratories
Hits are enriched below; roughly 1.8% of the tested compounds scored in any of these assays.
ARNT TACC3 PPI: disruptors of human ARNT/TACC3 interaction; hit rate 0.66% among 390,000; AlphaScreen His-ARNT PAS-B/GST-TACC3 binding, luminescence; TACC3 fragment carries E629A point mutation; Q9Y6A5; inhibition, % at 9.99 µM;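 active = mean inhibition of replicates at least 50% and at least half of replicates each reaching 50%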;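 note: 0% = complete ARNT plus TACC3 wells and 100% = ARNT alone without TACC3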
CAL PDZ FP-1: inhibitors of human CAL PDZ peptide binding; Q9HD26; purified CAL PDZ, TMR-peptide fluorescence polarization, 1 h; inhibition, % at 20 µM; hit rate 0.02% among 330,000; AID 504414;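 active = highest replicate inhibition of at least 40%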;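 note: plate controls were DMSO neutral control wells for no effect and unlabeled competitor peptide control wells for full effect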
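System: purified tagged CAL PDZ domain construct (CerCALP). Schedule: 1 h incubation at room temperature before polarization reading. Medium: 25 mM sodium phosphate pH 7.4, 150 mM NaCl, TCEP, IgG, Thesit. Read-out: percent inhibition from loss of millipolarization. Measured by: FP readout, S and P plane fluorescence. Probe or stimulus: fluorescent TMR peptide probe.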
GRK2 aptamer HTS: inhibitors of human GRK2 displacing RNA aptamer. P25098. bead flow cytometry, FAM-aptamer displacement from GRK2. inhibition of aptamer binding, % at 10 µM. hit rate 0.59% among 330,000. AID 488847;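 active = inhibition of aptamer binding above 40%, roughly 3 SD of noise, on plates passing a quality check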;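 note: median bead fluorescence of bound FAM aptamer so fluorescent compounds give negative values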
Target sequence (P25098 whole entry, looked up): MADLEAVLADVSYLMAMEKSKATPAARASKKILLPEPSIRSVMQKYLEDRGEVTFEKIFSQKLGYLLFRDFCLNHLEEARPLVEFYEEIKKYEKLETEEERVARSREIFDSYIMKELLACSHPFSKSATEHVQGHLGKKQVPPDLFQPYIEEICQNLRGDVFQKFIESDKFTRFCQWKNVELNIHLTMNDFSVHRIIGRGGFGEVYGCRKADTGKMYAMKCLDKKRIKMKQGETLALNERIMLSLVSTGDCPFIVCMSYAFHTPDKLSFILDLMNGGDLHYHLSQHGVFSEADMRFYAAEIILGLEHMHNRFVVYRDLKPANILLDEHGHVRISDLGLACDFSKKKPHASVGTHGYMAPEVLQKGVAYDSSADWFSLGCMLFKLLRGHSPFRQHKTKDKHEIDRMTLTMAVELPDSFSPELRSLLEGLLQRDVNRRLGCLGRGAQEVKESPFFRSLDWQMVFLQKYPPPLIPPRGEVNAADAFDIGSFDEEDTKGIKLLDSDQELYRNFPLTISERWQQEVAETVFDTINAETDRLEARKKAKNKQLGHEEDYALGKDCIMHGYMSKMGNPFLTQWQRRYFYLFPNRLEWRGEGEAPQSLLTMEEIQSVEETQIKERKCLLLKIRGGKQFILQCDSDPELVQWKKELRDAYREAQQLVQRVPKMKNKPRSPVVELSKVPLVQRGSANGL
Tn7 DDE FP: disrupts Tn7 cyclic peptide binding to fibrin D-Dimer-E complex | inhibition, % at 8.3 µM | AID 720508 | P02675 | FP displacement of FITC-Tn7 peptide from fibrin DD(E); 0% = median of compound wells per plate | hit rate 0.13% among 370,000;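 active = inhibition above the mean of compounds falling within the control limits plus 3 SD of them, cut at about 14% in these data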;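 note: 0% = plate median of compound wells and 100% = 10 µM Aha-Tn7 peptide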
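Test system – human fibrin DD(E) · Times – 10 min preincubation, 3 h with tracer, room temperature · Detection – fluorescence polarization of the labelled Tn7 tracer · Measure – percent inhibition normalized to high-control wells · Benchmarks – high control wells with 10 µM unlabelled Aha-Tn7 peptide (full inhibition) · Repeats – singlicate testing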
DDE Tn6 FP inh: inhibitors of Tn6 peptide binding to human fibrin DD(E). inhibition, % at 8.3 µM. P02675. hit rate 0.21% among 370,000. Fibrin DD(E) TRITC-Tn6 fluorescence polarization displacement;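 active = inhibition above a per-campaign cutoff: mean of compounds within control limits plus 3 SD, cut at about 15% in these data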;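 note: 0% = median of all compound wells on the plate and 100% = blocking peptide control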
CAL PDZ FP-2: blocks peptide binding to the human CAL PDZ domain | hit rate 0.92% among 300,000 | purified CAL PDZ, TMR-peptide fluorescence polarization, 1 h | inhibition, % at 24.9 µM | Q9HD26 | AID 602252;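 active = mean inhibition of at least 30% with at least half of replicates also reaching 30%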;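 note: 0% = DMSO neutral control and 100% = excess unlabeled competitor peptide PRC23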
* = called active by the depositor; . = no result shown; + = active, no number.

SMILES	ARNT TACC3 PPI	CAL PDZ FP-1	GRK2 aptamer HTS	Tn7 DDE FP	DDE Tn6 FP inh	CAL PDZ FP-2
COC(=O)C1=C(C)N(C)C(=NCc2ccc(OC)cc2)NC1c1ccc(F)cc1 (stereo not given)	.	.	.	2	0	.
CN(CCOc1ccccc1)C(=O)c1ccc2c(c1)OCO2	1	0	3	0	-1	62*
CCNC(=O)Nc1ccc2c(c1)C(=O)N(C)[C@H]1CC[C@@H](CC(=O)N[C@H](C)c3ccccc3)O[C@H]1CO2	+	.	.	.	.	.
COc1ccc(NC(=O)CSc2nnc(N)n2CC(=O)Nc2ccc(OC)cc2)cc1	-4	0	0	2	0	52*
O=C(O)c1ccccc1OCCOc1ccccc1C(=O)O	50*	-1	2	3	9	-3
NC(=O)c1cc(-c2csc(NCCc3ccccc3)n2)ccc1O	.	0	2	0	-2	6
O=C1CC(=O)N(Cc2cccs2)C(=O)N1	11	.	1	-3	-6	-4
COc1cccc(NC(=O)NCCC2=CCCCC2)c1	-5	-2	5	-4	1	3
COc1cccc(N=Nc2c(N)[nH]n3c(=O)cc(-c4ccccc4)nc23)c1	2	-1	0	-3	-4	63*
COc1ccc(NC(=S)/N=C(\N)Nc2nc(C)c3ccc(C)cc3n2)cc1	-4	-1	1	-3	-1	-1
CCNC(=O)C[C@@H]1CC[C@H]2[C@H](COc3ccc(NC(=O)Nc4ccccc4C)cc3C(=O)N2C)O1	5	.	.	.	.	.
COc1cc2oc3ccccc3c(=O)c2cc1OC	-2	-2	86*	.	.	6
COCC(=O)Nc1ccc2c(c1)[C@@H]1C[C@@H](CC(=O)NC3CCCC3)O[C@@H](CO)[C@@H]1O2	-7	.	.	.	.	.
COc1cccc(/C=N/Nc2ccccc2C(=O)O)c1O	1	0	0	4	3	81*
CC(=O)c1cnc2nc(SCc3ccc(Cl)cc3)nn2c1C	1	.	4	3	-4	178*
C[C@@H]1CN([C@@H](C)CO)C(=O)c2cc(C3=CCCC3)cnc2O[C@@H]1CN(C)C(=O)Nc1ccc(F)cc1	-4	.	.	.	.	.
COc1ccc(OC)c(C2=NS(=O)(=O)N(C)C(C(=O)Nc3ccc(C(C)=O)cc3)=C2)c1	-1	0	0	2	3	54*
CC(Nc1ccc2ccccc2c1)C(=O)N/N=C/c1ccncc1 (stereo not given)	+	1	1	-1	3	0
C[C@@H]1CCCCO[C@@H](CN(C)C(=O)Nc2ccc(F)cc2)[C@H](C)CN([C@H](C)CO)C(=O)c2cc(NC(=O)CCC(F)(F)F)ccc2O1	-13	.	.	.	.	.
CC(=O)Nc1cccc(NC(=O)CSc2nn3c(=O)c(C)nnc3s2)c1	67*	-1	0	-4	-1	.
CNC[C@@H]1Oc2ccc(NC(=O)C3CCCCC3)cc2CC(=O)N([C@H](C)CO)C[C@@H]1C	4	.	.	.	.	.
C[C@@H]1CN([C@H](C)CO)S(=O)(=O)c2ccc(C#Cc3cccc(F)c3)cc2O[C@H]1CN(C)C	9	.	.	.	.	.
COc1cccc(-c2ccc3c(c2)[C@@H]2[C@@H](CCN2S(=O)(=O)c2ccccc2F)[C@@H](CO)N3)c1	14	.	.	.	.	.
CC1(C)CCC(=NNC(N)=S)CC1	21*	0	.	1	-14	-2
c1ccc(Oc2ncnc3sccc23)cc1	5	0	1	-2	1	64*
SMILES	ARNT TACC3 PPI	CAL PDZ FP-1	GRK2 aptamer HTS	Tn7 DDE FP	DDE Tn6 FP inh	CAL PDZ FP-2
Cc1cc(C)cc(NC(=O)NN2C(C)CCCC2C)c1 (stereo not given)	-5	0	100*	-5	-4	.
COc1cccc(/C=N/NC(=O)C(=O)N2CCCC2)c1OC	-3	-1	4	5	0	-3
CCCS(=O)(=O)c1nc(S(=O)(=O)c2ccc(C)cc2)c(NCCCN2CCCC2=O)s1	3	-1	2	-1	0	42*
CC(C)(C)S(=O)N1Cc2cc(C(=O)NCc3ccc(Oc4ccccc4)cc3)nc(-c3cccc(-c4cc5ccccc5o4)c3)c2[C@H]1CCO (stereo not given in full)	.	.	.	4	17*	.
C[C@@H]1CN([C@@H](C)CO)C(=O)c2cccc(NC(=O)Nc3ccc4c(c3)OCO4)c2O[C@H]1CN(C)CC1CC1	5	.	.	.	.	.
O=C(c1ccc(F)cc1)N1CC[C@@H]2[C@H](CO)Nc3ccc(-c4ccccc4F)cc3[C@@H]21	12	.	.	.	.	.
Cc1ccccc1NC1=NC(=S)N(c2ccccc2)C12CCOC(C)(C)C2 (stereo not given)	2	17	3	-3	-3	42*
N#C/C(=C/c1ccc(O)c(O)c1)c1nc2ccccc2[nH]1	19	3	0	-2	-18	114*
NC(=N\N=Cc1ccco1)/C(N)=N/N=Cc1ccco1	63*	-3	.	-13	2	-1
COc1ccc(CCNC(=O)C23CCC(C)(C(=O)C2=O)C3(C)C)cc1OC (stereo not given)	-8	-1	0	-4	-1	-2
O=C(Cc1ccccc1)c1c[nH]c(C(=O)C(Cl)(Cl)Cl)c1	-3	1	13	6	6	168*
S=c1[nH]nc(-c2ccccn2)n1/N=C/c1cccc2ccccc12	56*	-2	0	7	0	-4
O=C(NCCN1CCC(n2c(=O)[nH]c3ccccc32)CC1)c1cccc(Cl)c1	.	.	.	-1	-1	.
CC(C)c1ccc(N(CC(=O)N2CCOCC2)S(C)(=O)=O)cc1	-1	-7	0	8	2	86*
Cc1cccc(-n2nc(C)c3c2NC2=C(C(=O)CCC2)C3c2ccccn2)c1 (stereo not given)	3	.	0	4	8	79*
Fc1cccc(/C=N/Nc2ncnc3nc[nH]c23)c1	47*	-1	0	2	3	.
O=[N+]([O-])c1ccc(S(=O)(=O)N2CCSC2c2ccco2)cc1 (stereo not given)	2	-1	2	-4	-2	1
O=C(O)c1ccccc1N=Nc1c(O)[nH]c2ccc([N+](=O)[O-])cc12	47*	2	4	.	.	-1
COC(=O)[C@@]1(C)[C@H]2C(=O)N(C)C(=O)[C@H]2[C@H]2CN=C(SC)N21	-6	0	0	-2	7	-2
